Measured values reported in ChEMBL document CHEMBL1629494, “New amino acid esters of salicylanilides active against MDR-TB and other microbes” (Eur J Med Chem, 2010).
Values after ≈ are worked out from the molar mass of the structure shown.

Key:
Type in all cases: functional
[1] = system: Staphylococcus aureus; assay: Antibacterial activity against Staphylococcus aureus CCM 4516/08 after 24 hrs by broth microdilution method; settings: CCM 4516/08, 24 h
In short: (§1)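 Broth microdilution following […], with twofold compound dilutions in Mueller-Hinton bouillon. Incubated 24 and 48 h at 35 °C in the dark in a humid atmosphere. MIC (IC80) was taken as ≥80% growth reduction versus control, read visually and photometrically.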

[2] = system: Lichtheimia corymbifera; assay: Antifungal activity against Absidia corymbifera 272 after 48 hrs by broth microdilution method; settings: Lichtheimia corymbifera, 272, 48 h
[3] = system: Enterococcus sp.; assay: Antibacterial activity against Enterococcus sp. J14365/08 after 48 hrs by broth microdilution method; settings: J14365/08, 48 h; in short: as §1
[4] = system: Pichia kudriavzevii; assay: Antifungal activity against Candida krusei E28 after 24 hrs by broth microdilution method; settings: E28, 24 h
[5] = system: Trichosporon beigelii; assay: Antifungal activity against Trichosporon beigelii 1188 after 24 hrs by broth microdilution method; settings: Trichosporon beigelii, 1188, 24 h
[6] = system: Mycobacterium kansasii; assay: Antimycobacterial activity against Mycobacterium kansasii 6509/96 after 7 days by micromethod; settings: 6509/96, 168 h
In short: (§2)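 Micromethod in Sula semisynthetic medium, with compounds added as DMSO solutions at 1000, 500, 250, 125, 62, 32, 16, 8, 4, 2, 1, 0.5, 0.25. Inoculum dilutions: H37Rv 10^-3; M. avium 330/88 10^-5; M. kansasii 235/80 10^-4; M. kansasii 6509/96 10^-5. Incubated at 37 °C, read at 14 and 21 days, and at 7 days for M. kansasii. MIC was the lowest concentration inhibiting growth.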

[7] = system: Lichtheimia corymbifera; assay: Antifungal activity against Absidia corymbifera 272 after 24 hrs by broth microdilution method; settings: Lichtheimia corymbifera, 272, 24 h
[8] = system: Candida tropicalis; assay: Antifungal activity against Candida tropicalis 156 after 48 hrs by broth microdilution method; settings: Candida tropicalis, 156, 48 h
[9] = system: Escherichia coli; assay: Antibacterial activity against Escherichia coli CCM 4517 after 48 hrs by broth microdilution method; settings: CCM 4517, 48 h; in short: as §1
[10] = system: Mycobacterium tuberculosis; assay: Antimycobacterial activity against Mycobacterium tuberculosis H37Rv 331/88 after 21 days by micromethod; settings: H37Rv 331/88, 504 h; in short: as §2
[11] = system: Candida albicans; assay: Antifungal activity against Candida albicans ATCC 44859 after 24 hrs by broth microdilution method; settings: ATCC 44859, 24 h
[12] = system: Staphylococcus aureus; assay: Antibacterial activity against methicillin-resistant Staphylococcus aureus H5996/08 after 48 hrs by broth microdilution method; settings: H5996/08, 48 h; in short: as §1
[13] = system: Mycobacterium kansasii; assay: Antimycobacterial activity against Mycobacterium kansasii 6509/96 after 14 days by micromethod; settings: 6509/96, 336 h; in short: as §2
[14] = system: Candida tropicalis; assay: Antifungal activity against Candida tropicalis 156 after 24 hrs by broth microdilution method; settings: Candida tropicalis, 156, 24 h
[15] = system: Candida albicans; assay: Antifungal activity against Candida albicans ATCC 44859 after 48 hrs by broth microdilution method; settings: ATCC 44859, 48 h
[16] = system: Mycobacterium kansasii; assay: Antimycobacterial activity against Mycobacterium kansasii 235/80 after 7 days by micromethod; settings: 235/80, 168 h; in short: as §2
[17] = system: Mycobacterium kansasii; assay: Antimycobacterial activity against Mycobacterium kansasii 235/80 after 21 days by micromethod; settings: 235/80, 504 h; in short: as §2
[18] = system: Trichophyton mentagrophytes; assay: Antifungal activity against Trichophyton mentagrophytes after 48 hrs by broth microdilution method
[19] = system: Aspergillus fumigatus; assay: Antifungal activity against Aspergillus fumigatus 231 after 48 hrs by broth microdilution method; settings: Aspergillus fumigatus, 231, 48 h
[20] = system: Aspergillus fumigatus; assay: Antifungal activity against Aspergillus fumigatus 231 after 24 hrs by broth microdilution method; settings: Aspergillus fumigatus, 231, 24 h
[21] = system: Pichia kudriavzevii; assay: Antifungal activity against Candida krusei E28 after 48 hrs by broth microdilution method; settings: E28, 48 h
[22] = system: Staphylococcus aureus; assay: Antibacterial activity against Staphylococcus aureus CCM 4516/08 after 48 hrs by broth microdilution method; settings: CCM 4516/08, 48 h; in short: as §1
[23] = system: Trichosporon beigelii; assay: Antifungal activity against Trichosporon beigelii 1188 after 48 hrs by broth microdilution method; settings: Trichosporon beigelii, 1188, 48 h
[24] = system: Mycobacterium tuberculosis; assay: Antimycobacterial activity against drug-sensitive Mycobacterium tuberculosis
[25] = system: Mycobacterium tuberculosis; assay: Antimycobacterial activity against Mycobacterium tuberculosis H37Rv 331/88 after 14 days by micromethod; settings: H37Rv 331/88, 336 h; in short: as §2
[26] = system: Escherichia coli; assay: Antibacterial activity against Escherichia coli CCM 4517 after 24 hrs by broth microdilution method; settings: CCM 4517, 24 h; in short: as §1
[27] = system: Trichophyton mentagrophytes; assay: Antifungal activity against Trichophyton mentagrophytes after 24 hrs by broth microdilution method
[28] = system: Enterococcus sp.; assay: Antibacterial activity against Enterococcus sp. J14365/08 after 24 hrs by broth microdilution method; settings: J14365/08, 24 h; in short: as §1
[29] = system: Mycobacterium avium; assay: Antimycobacterial activity against multidrug-resistant Mycobacterium avium 330/88 after 14 days by micromethod; settings: 330/88, 336 h; in short: as §2
[30] = system: Nakaseomyces glabratus; assay: Antifungal activity against Candida glabrata 20/I after 24 hrs by broth microdilution method
[31] = system: Staphylococcus epidermidis; assay: Antibacterial activity against Staphylococcus epidermidis H6966/08 after 48 hrs by broth microdilution method; settings: H6966/08, 48 h; in short: as §1
[32] = system: Staphylococcus epidermidis; assay: Antibacterial activity against Staphylococcus epidermidis H6966/08 after 24 hrs by broth microdilution method; settings: H6966/08, 24 h; in short: as §1
[33] = system: Mycobacterium kansasii; assay: Antimycobacterial activity against Mycobacterium kansasii
[34] = system: Mycobacterium avium; assay: Antimycobacterial activity against Mycobacterium avium
[35] = system: Mycobacterium kansasii; assay: Antimycobacterial activity against Mycobacterium kansasii 6509/96 after 21 days by micromethod; settings: 6509/96, 504 h; in short: as §2
[36] = system: Mycobacterium avium; assay: Antimycobacterial activity against multidrug-resistant Mycobacterium avium 330/88 after 21 days by micromethod; settings: 330/88, 504 h; in short: as §2
[37] = system: Klebsiella pneumoniae; assay: Antibacterial activity against Klebsiella pneumoniae D11750/08 after 48 hrs by broth microdilution method; settings: D11750/08, 48 h; in short: as §1
[38] = system: Klebsiella pneumoniae; assay: Antibacterial activity against Klebsiella pneumoniae D11750/08 after 24 hrs by broth microdilution method; settings: D11750/08, 24 h; in short: as §1
[39] = system: Staphylococcus aureus; assay: Antibacterial activity against methicillin-resistant Staphylococcus aureus H5996/08 after 24 hrs by broth microdilution method; settings: H5996/08, 24 h; in short: as §1
[40] = system: Mycobacterium kansasii; assay: Antimycobacterial activity against Mycobacterium kansasii 235/80 after 14 days by micromethod; settings: 235/80, 336 h; in short: as §2
[41] = system: Nakaseomyces glabratus; assay: Antifungal activity against Candida glabrata 20/I after 48 hrs by broth microdilution method

CC(=O)N[C@@H](Cc1ccccc1)C(=O)Oc1cc(Cl)ccc1C(=O)Nc1ccc(Br)cc1
MIC [1]: 0.98 µM (≈ 0.505 µg/mL)
MIC [2]: 62.5 µM (≈ 32.2 µg/mL)
MIC [3]: 125 µM (≈ 64.5 µg/mL)
MIC [4]: > 125 µM
MIC [5]: 15.6 µM (≈ 8.06 µg/mL)
MIC [6]: 4 µM (≈ 2.06 µg/mL)
MIC [7]: 15.6 µM (≈ 8.06 µg/mL)
MIC [8]: > 125 µM
MIC [9]: 125 µM (≈ 64.5 µg/mL)
MIC [10]: 4 µM (≈ 2.06 µg/mL)
MIC [11]: > 125 µM
MIC [12]: 7.81 µM (≈ 4.03 µg/mL)
MIC [13]: 4 µM (≈ 2.06 µg/mL)
MIC [14]: > 125 µM
MIC [15]: > 125 µM
MIC [16]: 2 µM (≈ 1.03 µg/mL)
MIC [17]: 4 µM (≈ 2.06 µg/mL)
MIC [18]: 15.6 µM (≈ 8.06 µg/mL)
MIC [19]: > 125 µM
MIC [20]: 62.5 µM (≈ 32.2 µg/mL)
MIC [21]: > 125 µM
MIC [22]: 1.95 µM (≈ 1.01 µg/mL)
MIC [23]: 62.5 µM (≈ 32.2 µg/mL)
MIC [24]: 1 µM (≈ 0.516 µg/mL)
MIC [25]: 2 µM (≈ 1.03 µg/mL)
MIC [26]: 15.6 µM (≈ 8.06 µg/mL)
MIC [27]: 7.81 µM (≈ 4.03 µg/mL)
MIC [28]: 7.81 µM (≈ 4.03 µg/mL)
MIC [29]: 4 µM (≈ 2.06 µg/mL)
MIC [30]: > 125 µM
MIC [31]: 1.95 µM (≈ 1.01 µg/mL)
MIC [32]: 0.98 µM (≈ 0.505 µg/mL)
MIC [33]: 1 µM (≈ 0.516 µg/mL)
MIC [34]: 1 µM (≈ 0.516 µg/mL)
MIC [35]: 8 µM (≈ 4.13 µg/mL)
MIC [36]: 8 µM (≈ 4.13 µg/mL)
MIC [37]: > 125 µM
MIC [38]: > 125 µM
MIC [39]: 0.98 µM (≈ 0.505 µg/mL)
MIC [40]: 4 µM (≈ 2.06 µg/mL)
MIC [41]: > 125 µM

Nc1ccc(C(=O)O)c(O)c1 [AMINOSALICYLIC ACID]
MIC [6]: 32 µM (≈ 4.9 µg/mL)
MIC [10]: 62.5 µM (≈ 9.57 µg/mL)
MIC [13]: 125 µM (≈ 19.1 µg/mL)
MIC [16]: 125 µM (≈ 19.1 µg/mL)
MIC [17]: > 1000 µM
MIC [25]: 62.5 µM (≈ 9.57 µg/mL)
MIC [29]: 32 µM (≈ 4.9 µg/mL)
MIC [35]: 500 µM (≈ 76.6 µg/mL)
MIC [36]: 125 µM (≈ 19.1 µg/mL)
MIC [40]: 1000 µM (≈ 153 µg/mL)
